Measured values published in ChEMBL document CHEMBL1158061, “Alkaloids from Gelsemium elegans” (J Nat Prod, 2006).

What was measured:
Type in all cases: functional, cell-based
[1] = tested on: HL-60; experiment: Cytotoxicity against human HL-60 cells by MTT method
In short: (§1)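 MTT assay on P388 (murine leukemia) and HL-60 (human leukemia) cells, run by standard protocol with pseudolaric acid B as positive control. Values are reported as IC50 in molar units.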

[2] = tested on: Bel-7402; experiment: Cytotoxicity against human Bel-7402 cells by SRB method
In short: (§2)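 SRB assay on A-549 (human lung adenocarcinoma) and BEL-7402 (human hepatocellular carcinoma) cells, run by standard protocol with pseudolaric acid B as positive control. Values are reported as IC50 in molar units.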

[3] = tested on: P388; experiment: Cytotoxicity against mouse P388 cells by MTT method; in short: as §1
[4] = tested on: A549; experiment: Cytotoxicity against human A549 cells by SRB method; in short: as §2

Structure (SMILES) | IC50 [1] | IC50 [2] | IC50 [3] | IC50 [4]
CON1C(=O)[C@@]2(C[C@@H]3N=C([C@@H](C)C[C@H]4C(=O)OC[C@H]5[C@@H]4[C@@H](O)C[C@@H]5C)[C@@H]4[C@@H](O)[C@H]2OC[C@@H]43)c2ccccc21 | > 10 µM | > 10 µM | > 10 µM | > 10 µM
CON1C(=O)[C@@]2(C[C@@H]3N=C([C@H](C)C[C@@H]4C(=O)O[C@H]5C[C@H](C)[C@@H](CO)[C@H]54)[C@@H]4[C@@H](O)[C@H]2OC[C@@H]43)c2ccccc21 | > 10 µM | > 10 µM | > 10 µM | > 10 µM
CCN(CC)C[C@@H]1C(=O)O[C@H]2C[C@H](C)[C@@H](CO)[C@H]21 [GELSEBAMINE] |  |  |  | 0.634 µM
C=C[C@@]12CN(C)C3C1[C@@]1(C(=O)N(C[C@@H]4C(=O)O[C@H]5C[C@H](C)[C@@H](CO)[C@H]54)c4ccccc41)[C@H]1C[C@@H]2[C@@H]3CO1 [GELSEBANINE] | > 10 µM | > 10 µM | > 10 µM | > 10 µM
